Results on 6 molecules are retold here after ChEMBL document CHEMBL1150828, “Antimalarial, cytotoxic, and antifungal alkaloids from Duguetia hadrantha” (J Nat Prod, 2001).

The test system of one data set is BT-549. The data set is described as follows: Cytotoxicity against human BT549 cells after 2 to 7 days by neutral red assay. Format: functional, cell-based.
For the next data set, the system named is SK-OV-3. The data set can be described thus: Cytotoxicity against human SKOV3 cells after 2 to 7 days by neutral red assay. Format: functional, cell-based.
Another data set relates to KB. The data set is described as follows: Cytotoxicity against human KB cells after 2 to 7 days by neutral red assay. Format: functional, cell-based.
A further data set deals with SK-MEL. The data set is described as follows: Cytotoxicity against human SK-MEL cells after 2 to 7 days by neutral red assay. Format: functional, cell-based.
Data set [1] concerns Plasmodium falciparum. The data set is described as follows: Antimalarial activity after 48 hrs against chloroquine-sensitive Plasmodium falciparum D6 as LDH activity by Makler method. Format: functional, organism-based. The note with it: D6, 48 h. In a few lines:
(§1)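 Parasite lactate dehydrogenase (pLDH) assay adapted from Makler, run in 96-well microplates on two P. falciparum clones, W-2 and D-6 (D-6 chloroquine-sensitive). Chloroquine and artemisinin were positive controls, with DMSO as the vehicle control.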

In the next data set the test system is Cryptococcus neoformans. The data set can be described thus: Antifungal activity against Cryptococcus neoformans ATCC 90113 after 48 hrs by modified well microplate assay. Format: functional, organism-based. Put shortly:
(§2)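 ATCC strains (C. albicans B311 #90028, C. neoformans #90113, S. aureus #6535, MRSA #33591) were tested in a modified 96-well microplate protocol. […] Amphotericin B and rifampin served as positive controls and DMSO as the negative control.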

Data set [2] deals with Staphylococcus aureus. The data set is described as follows: Antibacterial activity against methicillin-resistant Staphylococcus aureus ATCC 33591 after 48 hrs by modified well microplate assay. Format: functional, organism-based. Put shortly:
as §2

The test system of data set [3] is Staphylococcus aureus. The data set can be described thus: Antibacterial activity against Staphylococcus aureus ATCC 6535 after 48 hrs by modified well microplate assay. Format: functional, organism-based. In a few lines: as §2
Data set [4] can be described thus: Selectivity index, ratio of IC50 of african green monkey (Cercopithecus aethiops) Vero cells to IC50 for chloroquine-resistant Plasmodium falciparum W2. Format: toxicity, cell-based. The note with it: read-out: Ratio IC50.
Data set [5] has as its system Candida albicans. The data set can be described thus: Antifungal activity against Candida albicans B311 after 48 hrs by modified well microplate assay. Format: functional, organism-based. The note with it: B311, 48 h. Put shortly: as §2
Data set [6] can be described thus: Selectivity index, ratio of IC50 of african green monkey (Cercopithecus aethiops) Vero cells to IC50 for chloroquine-sensitive Plasmodium falciparum D6. Format: toxicity, cell-based. The note with it: read-out: Ratio IC50.
Data set [7] deals with Plasmodium falciparum. The data set is described as follows: Antimalarial activity after 48 hrs against chloroquine-resistant Plasmodium falciparum W2 as LDH activity by Makler method. Format: functional, organism-based. The note with it: W2, 48 h. In a few lines: as §1
Data set [8] has as its target Intercellular adhesion molecule (ICAM-1), Integrin alpha-L/beta-2 (Homo sapiens) (UniProt P20701+P05362+P05107). The data set is described as follows: Inhibition of LFA1/ICAM1-mediated aggregation of TPA-stimulated human HL60 cells pretreated 10 mins before TPA challenge measured after 16 hrs of PMA addition by microscopy. Format: cell-based. The note with it: HL-60. Put shortly: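 HL-60 cells at 1 × 10^6 cells/mL preincubated 10 min with sample, then PMA 10 ng/mL added; plates kept in CO2 incubator and aggregation scored microscopically 16 h after PMA; MIC reported; cytochalasin B, anti-LFA-1 and anti-ICAM-1 antibodies as positive controls.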

The subject of a further data set is HL-60. The data set is described as follows: Cytotoxicity against human HL60 cells after 16 hrs by XTT/PMS assay. The note with it: HL-60, 16 h. (In general: Tetrazolium assays rely on reduction of a dye to a coloured formazan, in cell work by metabolically active cells.)
Data set [9] in a line: Specific index, ratio of IC50 for human HL60 cells to MIC for LFA1/ICAM1 mediated aggregation in TPA-stimulated human HL60 cells. Format: functional, HL-60. Put shortly: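 Ratio of XTT IC50 in HL-60 cells (4 h XTT-PMS read after the aggregation assay) to the microscopic aggregation MIC of PMA (10 ng/mL)-stimulated HL-60 cells scored 16 h after PMA.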
For data set [10], the target named is Intercellular adhesion molecule (ICAM-1), Integrin alpha-L/beta-2 (Homo sapiens, UniProt P05107+P05362+P20701). The data set can be described thus: Inhibition of LFA1/ICAM1-mediated CFSE-labeled TPA-stimulated human HL60 cell adhesion to ICAM1 expressing human HeLa cells after 45 mins by fluorescence analysis. Format: cell-based. In a few lines: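 CFSE-labelled HL-60 cells plus sample added onto confluent ICAM-1-expressing HeLa monolayers with PMA 50 ng/mL; 45 min at 37 °C in CO2 incubator; nonadherent cells washed off, remainder lysed in 1% Triton X-100; fluorescence at ex 496/em 519 nm; anti-ICAM-1 antibody and cytochalasin B positive controls.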
Sequence of Intercellular adhesion molecule (ICAM-1), Integrin alpha-L/beta-2 (P20701 whole entry): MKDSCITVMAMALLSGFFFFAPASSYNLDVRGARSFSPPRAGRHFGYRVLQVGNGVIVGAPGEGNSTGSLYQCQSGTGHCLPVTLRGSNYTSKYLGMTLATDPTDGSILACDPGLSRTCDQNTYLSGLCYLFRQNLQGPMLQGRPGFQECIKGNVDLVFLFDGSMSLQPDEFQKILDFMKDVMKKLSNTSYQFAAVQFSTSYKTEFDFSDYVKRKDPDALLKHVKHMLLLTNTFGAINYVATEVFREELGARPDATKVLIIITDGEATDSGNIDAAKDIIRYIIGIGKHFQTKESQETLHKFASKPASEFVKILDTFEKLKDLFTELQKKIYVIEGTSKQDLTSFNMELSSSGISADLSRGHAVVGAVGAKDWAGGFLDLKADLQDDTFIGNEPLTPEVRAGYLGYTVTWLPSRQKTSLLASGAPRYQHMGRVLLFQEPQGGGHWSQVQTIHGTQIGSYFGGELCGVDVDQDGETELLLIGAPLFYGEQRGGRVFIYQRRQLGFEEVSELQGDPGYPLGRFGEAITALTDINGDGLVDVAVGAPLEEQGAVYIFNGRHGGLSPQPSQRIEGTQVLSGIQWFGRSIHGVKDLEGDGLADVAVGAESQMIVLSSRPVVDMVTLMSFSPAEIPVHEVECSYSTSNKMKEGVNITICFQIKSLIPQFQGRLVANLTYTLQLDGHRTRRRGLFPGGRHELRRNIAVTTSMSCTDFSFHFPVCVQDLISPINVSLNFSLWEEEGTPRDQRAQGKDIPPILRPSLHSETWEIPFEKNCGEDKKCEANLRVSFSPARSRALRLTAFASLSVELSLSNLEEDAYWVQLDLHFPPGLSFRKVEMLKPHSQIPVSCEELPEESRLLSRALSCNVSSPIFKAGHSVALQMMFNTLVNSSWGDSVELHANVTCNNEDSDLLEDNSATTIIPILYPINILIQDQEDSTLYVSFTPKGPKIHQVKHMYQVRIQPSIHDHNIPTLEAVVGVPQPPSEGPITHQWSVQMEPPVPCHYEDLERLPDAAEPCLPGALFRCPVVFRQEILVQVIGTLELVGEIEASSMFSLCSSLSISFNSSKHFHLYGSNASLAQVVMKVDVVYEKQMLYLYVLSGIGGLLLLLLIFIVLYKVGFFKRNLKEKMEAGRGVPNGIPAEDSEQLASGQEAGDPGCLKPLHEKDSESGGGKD
Sequence of Intercellular adhesion molecule (ICAM-1), Integrin alpha-L/beta-2 (P05362 whole entry): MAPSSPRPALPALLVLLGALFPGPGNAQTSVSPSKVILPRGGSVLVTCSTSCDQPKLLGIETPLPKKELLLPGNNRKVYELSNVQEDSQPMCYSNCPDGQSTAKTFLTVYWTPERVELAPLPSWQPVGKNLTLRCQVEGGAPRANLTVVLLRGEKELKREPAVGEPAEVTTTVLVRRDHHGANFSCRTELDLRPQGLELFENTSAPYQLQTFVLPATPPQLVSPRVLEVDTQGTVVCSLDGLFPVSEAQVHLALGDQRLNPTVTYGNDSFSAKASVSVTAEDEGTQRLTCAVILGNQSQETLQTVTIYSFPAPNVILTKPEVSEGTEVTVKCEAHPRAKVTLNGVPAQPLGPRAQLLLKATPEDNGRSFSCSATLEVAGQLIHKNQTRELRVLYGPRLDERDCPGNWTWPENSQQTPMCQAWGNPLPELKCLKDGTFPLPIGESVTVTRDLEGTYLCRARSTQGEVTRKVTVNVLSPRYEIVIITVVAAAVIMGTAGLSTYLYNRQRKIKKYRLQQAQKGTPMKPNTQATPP
Sequence of Intercellular adhesion molecule (ICAM-1), Integrin alpha-L/beta-2 (P05107 whole entry): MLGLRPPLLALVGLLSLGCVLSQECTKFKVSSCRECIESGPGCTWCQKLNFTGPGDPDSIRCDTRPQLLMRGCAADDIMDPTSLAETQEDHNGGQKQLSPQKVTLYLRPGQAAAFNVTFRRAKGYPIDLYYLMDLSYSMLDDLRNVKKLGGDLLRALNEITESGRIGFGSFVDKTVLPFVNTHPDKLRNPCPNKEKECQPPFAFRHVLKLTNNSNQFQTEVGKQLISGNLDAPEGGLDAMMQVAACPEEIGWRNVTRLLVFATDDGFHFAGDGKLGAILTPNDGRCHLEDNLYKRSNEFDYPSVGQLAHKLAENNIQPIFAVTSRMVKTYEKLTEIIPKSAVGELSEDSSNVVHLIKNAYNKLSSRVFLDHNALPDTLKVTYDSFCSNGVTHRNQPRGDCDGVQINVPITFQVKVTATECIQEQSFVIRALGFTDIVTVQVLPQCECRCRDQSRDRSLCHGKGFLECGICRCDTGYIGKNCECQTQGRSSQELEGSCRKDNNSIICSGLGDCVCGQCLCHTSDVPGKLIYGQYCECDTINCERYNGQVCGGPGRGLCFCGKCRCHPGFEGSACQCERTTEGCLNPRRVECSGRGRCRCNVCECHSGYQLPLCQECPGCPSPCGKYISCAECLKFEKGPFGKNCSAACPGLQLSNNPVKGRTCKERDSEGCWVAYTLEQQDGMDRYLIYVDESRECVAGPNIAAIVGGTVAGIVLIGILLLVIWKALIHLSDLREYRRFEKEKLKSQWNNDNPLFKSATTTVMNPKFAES

A short description of data set [11]: Specific index, ratio of IC50 for human HL60 cells to IC50 for LFA1/ICAM1-mediated CFSE-labeled TPA-stimulated human HL60 cell adhesion to ICAM1 expressing human HeLa cells. In a few lines:
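Index = HL-60 XTT IC50 / adhesion IC50. XTT: HL-60 at 1 × 10^6 cells/mL, sample 10 min, then PMA 10 ng/mL for 16 h; then XTT 1 mg/mL with 25 µM PMS for 4 h at 37 °C, A450 (ref 630). Adhesion: CFSE-labeled HL-60 on confluent HeLa monolayers, PMA 50 ng/mL, 45 min at 37 °C; nonadherent cells washed off, remainder lysed in 1% Triton X-100, fluorescence ex 496/em 519 nm.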

Data set [12] has as its system Candida albicans. The data set can be described thus: Antifungal activity against Candida albicans B311. Format: functional.
The mark [13] stands for this setting: Homo sapiens, BT-549, read-out: IC50.
Setting [14] is: Homo sapiens, KB, read-out: IC50.
Setting [15] is: Staphylococcus aureus, ATCC 33591, 48 h.
Where [16] appears, read: Staphylococcus aureus, ATCC 33591, 48 h, read-out: IC50.
The mark [17] stands for this setting: Staphylococcus aureus, ATCC 6535, 48 h, read-out: IC50.

Molecules are shown by their SMILES. Converted amounts (≈) assume the structure as drawn. The source made the active and inactive calls. No cut-off for these calls is given here.

The IC50 is the concentration that inhibits the measured activity by half. On to `COc1cccc2c1C(=O)c1c(O)c3c(c(O)c1C2=O)C[C@@](O)(C(=O)CO)C[C@@H]3O[C@H]1C[C@H](N)[C@H](O)[C@H](C)O1` [DOXORUBICIN], for which the IC50 with BT-549 (setting [13]), with SK-OV-3, in the data set with KB (setting [14]) and with SK-MEL was below 1.1 µg/mL each time.

`O=c1[nH]cc(F)c(=O)[nH]1` [FLUOROURACIL]: the IC50 entry with BT-549 (bt-549) was “Not Active”; with SK-OV-3, above 10 µg/mL; in the data set with KB (setting [14]), above 10 µg/mL; in the data set on SK-MEL, 6.3 µg/mL (≈ 48.4 µM).

As to `COc1ccc2c(OC)c3c4c(ccnc4c2c1)C(=O)C(=O)N3C` [HADRANTHINE A], the IC50 was 0.12 µg/mL (≈ 0.372 µM) in the data set on Plasmodium falciparum [1]; above 10 µg/mL with BT-549 (setting [13]); above 10 µg/mL in the data set with SK-OV-3; “Not Active” with KB (kb); “Not Active” in the data set on Cryptococcus neoformans; “Not Active” with Staphylococcus aureus [2]. The IC50 entry was “Not Active” with Staphylococcus aureus [3], 4.5 µg/mL (≈ 14 µM) in the data set with Candida albicans [5], above 10 µg/mL in the data set with SK-MEL and 0.12 µg/mL (≈ 0.372 µM) in the data set on Plasmodium falciparum [7]. Further, the MIC result in the data set with Cryptococcus neoformans, in the data set with Staphylococcus aureus [2] and with Staphylococcus aureus [3] was “inactive” in each case. Besides, the selectivity ratio in data set [4] and in data set [6] was above 40 throughout. The molecule further came in with an MIC against Candida albicans [5] of 20 µg/mL (≈ 62.1 µM).

Consider `COc1c2c3c(ccnc3c3ccccc13)C(=O)C(=O)N2` [HADRANTHINE B], for which the IC50 in the data set with BT-549 (setting [13]) was 6.6 µg/mL (≈ 23.7 µM); in the data set on SK-OV-3 it was 3.6 µg/mL (≈ 12.9 µM); with KB (setting [14]), 6.4 µg/mL (≈ 23 µM); in the data set with HL-60 it was above 12.5 µg/mL; in the data set on SK-MEL, 3 µg/mL (≈ 10.8 µM). For the same molecule, the MIC in data set [8] stood at 4.2 µg/mL (≈ 15.1 µM). Further, the “Ratio IC50” value in data set [9] is given as 3.

Turning to `CO[C@H]1/C=C/O[C@@]2(C)Oc3c(C)c(O)c4c(O)c(c(/C=N/N5CCN(C)CC5)c(O)c4c3C2=O)NC(=O)/C(C)=C\C=C\[C@H](C)[C@H](O)[C@@H](C)[C@@H](O)[C@@H](C)[C@H](OC(C)=O)[C@@H]1C` [RIFAMPIN], the MIC in the data set on Staphylococcus aureus [2] (setting [15]) came to 0.312 µg/mL (≈ 0.38 µM); against Staphylococcus aureus [3] (Staphylococcus aureus, ATCC 6535, 48 h), 0.02 µg/mL (≈ 0.0243 µM). Moreover, the figures for the IC50 in the data set on Staphylococcus aureus [2] (setting [16]) and in the data set with Staphylococcus aureus [3] (setting [17]) were 0.0025 µg/mL (≈ 0.00304 µM) and 0.01 µg/mL (≈ 0.0122 µM), respectively.

For the molecule `O=C1c2ccccc2-c2nccc3ccnc1c23` [SAMPANGINE], the IC50 in data set [10] is above 43.1 µM; in the data set with Plasmodium falciparum [1], 0.42 µg/mL (≈ 1.81 µM); with BT-549 (setting [13]), 6.4 µg/mL (≈ 27.6 µM); with SK-OV-3 it was 4.1 µg/mL (≈ 17.7 µM); in the data set on KB (setting [14]), 5.3 µg/mL (≈ 22.8 µM); with Cryptococcus neoformans (Cryptococcus neoformans, ATCC 90113, 48 h, read-out: IC50), 0.15 µg/mL (≈ 0.646 µM). The IC50 in the data set on HL-60 is 2 µg/mL (≈ 8.61 µM); in the data set with Staphylococcus aureus [2] (setting [16]) it was 9 µg/mL (≈ 38.8 µM); with Staphylococcus aureus [3] (setting [17]) it was 5.5 µg/mL (≈ 23.7 µM); with Candida albicans [5], 0.15 µg/mL (≈ 0.646 µM); in the data set with SK-MEL, 0.37 µg/mL (≈ 1.59 µM); in the data set with Plasmodium falciparum [7], 0.068 µg/mL (≈ 0.293 µM). In addition, the “Ratio IC50” value in [11] is on record as below 0.2. Besides, the MIC is 1.56 µg/mL (≈ 6.72 µM) against Candida albicans [12]; 0.78 µg/mL (≈ 3.36 µM) against Cryptococcus neoformans (Cryptococcus neoformans, ATCC 90113, 48 h); below 0.15 µg/mL in data set [8]; 12.5 µg/mL (≈ 53.8 µM) with Staphylococcus aureus [2] (setting [15]); 0.39 µg/mL (≈ 1.68 µM) with Candida albicans [5]. For the same molecule, the selectivity ratio in [4] is above 70; in [6], above 11. Moreover, the Ratio in data set [9] was above 13.3.
